Source: ChEMBL document CHEMBL1127420, “Syntheses of racemic and nearly optically pure ether lipids and evaluation of in vitro antineoplastic activities” (J Med Chem, 1994)

Assays:
[1] = test system: B-lymphoblastic leukemic cell line; assay: Cytotoxicity was assessed by measurement of cytosolic lactic dehydrogenase (LDH) leakage after 24 hr incubation with human B-lymphoblastic leukemic ([…]) cell line; type: functional; conditions: for IC50: Homo sapiens, B-lymphoblastic leukemic cell line, 24 h, read-out: ID50 (the source's name)
In short: (§1)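 Log-phase cells were washed and resuspended in phenol red-free RPMI 1640, then mixed 1:1 with lipid in serum medium. Final conditions were 5 × 10^5 cells/mL, 0–50 µg/mL ether lipid and 0.5% ethanol, in triplicate at 37 °C in 5% CO2 for 24 h. Supernatant LDH was measured with lactate/INT/PMS/NAD in Tris pH 8.2, read at 490 nm after 3 min. % cytotoxicity = (E−S)/(M−S), with M from freeze-thaw. ID50 came from nonlinear regression, mean ± SD.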

HuT78 = assay: Cytotoxicity was assessed by measurement of cytosolic lactic dehydrogenase (LDH) leakage after 24 hr incubation with human cutaneous T-lymphoma (Hut 78) cell line; type: functional; conditions: for IC50: Homo sapiens, HuT78, 24 h, read-out: ID50 (the source's name); in short: as §1
[2] = Cytotoxicity was assessed by measurement of cytosolic lactic dehydrogenase (LDH) leakage after 24 hr incubation with freshly isolated human peripheral lymphocytes; conditions: read-out: ID50
In short: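 Peripheral lymphocytes were pooled from two unmedicated human donors and isolated by the Boyum method, giving >85% lymphocytes; viability was checked by trypan blue. Cytotoxicity was measured as 24 h LDH leakage into the medium and expressed as % of maximal freeze-thaw release after subtracting spontaneous release. ID50 came from a nonlinear regression fit of cytotoxicity versus dose.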

CCRF-CEM = assay: Cytotoxicity was assessed by measurement of cytosolic lactic dehydrogenase (LDH) leakage after 24 hr incubation with human T-lymphoblastic leukemic (CEM) cell line; type: functional; conditions: for IC50: Homo sapiens, CCRF-CEM, 24 h, read-out: ID50 (the source's name); in short: as §1

Structure (SMILES) | IC50 [1] [µg/mL] | IC50 (HuT78) [µg/mL] | CC50 at 24 h [2] [µg/mL] | IC50 (CCRF-CEM) [µg/mL] | ID50 [1] [µg/mL] | ID50 (HuT78) [µg/mL] | ID50 (CCRF-CEM) [µg/mL]
CCCCCCCCCCCCCCCCCCOCC(COP(=O)(O)O[C@H](C)C[N+](C)(C)C)OC.[OH-] (stereo partly drawn) | 10.1 | 9.1 | > 100 | 2.7 | – | – | –
CCCCCCCCCCCCCCCCCCOCC(COP(=O)(O)OCC[N+]1(C)CCOCC1)OC.[OH-] (stereo not drawn) | 8.4 | 3.4 | 52.1 | 2.8 | – | – | –
CCCCCCCCCCCCCCCCCCOCC(COP(=O)(O)OCCN(C)C)OC.O (stereo not drawn) | 9.6 | 3.5 | 24.6 | 4.6 | – | – | –
CCCCCCCCCCCCCCCCCCOCC(COP(=O)(O)OCC[N+]1(C)CCCC1)OC.[OH-] (stereo not drawn) | 13.2 | 9.3 | 22.7 | 2.7 | – | – | –
CCCCCCCCCCCCCCCCCCOCC(COP(=O)(O)OC[C@H](C)[N+](C)(C)C)OC.[OH-] (stereo partly drawn) | 8.9 | 5.9 | > 100 | 2.1 | – | – | –
CCCCCCCCCCCCCCCCCCOCC(COP(=O)(O)OC[C@@H](C)[N+](C)(C)C)OC.[OH-] (stereo partly drawn) | 9.9 | 6.9 | > 100 | 2 | – | – | –
CCCCCCCCCCCCCCCCCCOCC(COP(=O)(O)O[C@@H](C)C[N+](C)(C)C)OC.[OH-] (stereo partly drawn) | 9.8 | 9.3 | > 100 | 2.3 | – | – | –
CCCCCCCCCCCCCCCCCCOCC(COP(=O)(O)OCC[N+](C)(C)C)OC.[OH-] (stereo in doubt; 1) | – | – | – | – | 15.3 | 4.5 | 1.5
CCCCCCCCCCCCCCCCCCOCC(COP(=O)(O)OCC[N+](C)(C)C)OC.[OH-] (stereo in doubt; 2) | 16.3 | 4.1 | > 100 | 1.9 | – | – | –
CCCCCCCCCCCCCCCCCCOCC(COP(=O)(O)OCC[N+](C)(C)C)OC.[OH-] (stereo in doubt; 3) | – | – | – | – | 20.4 | 6.6 | 2
